Arbovirus inh – blocks arbovirus infection. arbovirus infection cell-based antiviral screen. 200,000 tested, 0.37% active. inhibition, % at 10 µM. AID 1251; in the data active = inhibition above about 30%
Rad51 HR inh – blocks human Rad51 in homologous recombination; hRad51 DNA strand exchange, fluorescence dequenching; inhibition, % at 10 µM; 200,000 tested, 0.085% active; AID 1385;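 active = inhibition above 40% at the single screening dose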;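 also: 0% = DMSO control wells and 100% = blanks with heterologous ssDNA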
Target sequence (Q06609 whole entry, looked up): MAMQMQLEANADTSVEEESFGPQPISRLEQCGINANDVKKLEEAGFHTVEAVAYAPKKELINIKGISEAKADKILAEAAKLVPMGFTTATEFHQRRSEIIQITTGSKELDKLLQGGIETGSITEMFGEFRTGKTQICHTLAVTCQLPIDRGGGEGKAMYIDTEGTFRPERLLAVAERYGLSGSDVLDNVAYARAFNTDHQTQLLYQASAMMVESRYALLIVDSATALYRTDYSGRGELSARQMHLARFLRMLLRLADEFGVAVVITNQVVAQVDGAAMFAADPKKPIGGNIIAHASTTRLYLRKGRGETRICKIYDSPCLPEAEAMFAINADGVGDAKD
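Test system – preformed human Rad51 ssDNA filaments · Reagent – Donor/quencher-labelled 47-bp dsDNA substrate · Incubation – 37 °C 15-min filament assembly, 30-min compound preincubation, 15-min exchange · Signal – FRET fluorescence dequenching, excitation 485 nm, emission 520 nm · Read-out – percent inhibition from fluorescence, normalised to plate control and blank means · Benchmarks – plate control and blank wells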
Wee1 degr inh – inhibitors of human Wee1 degradation; P30291; reporter increase, % at 5 µM; 220,000 tested, 1.2% active; AID 1321; HeLa Luc-Wee1K328M stability, luciferase luminescence; 100% = proteasome inhibitor MG132 effect;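 active = activation above the mean of all tested compounds plus 3 SD, set per screening run, cut at about 8.8% in these data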;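 also: cells exposed to compound for 20 h before luminescence read; 0% = DMSO alone and 100% = MG132 at 30 µM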
L major viab – reduces viability of Leishmania major promastigotes. 200,000 tested, 9% active. resazurin fluorescence viability. inhibition, % at 10 µM;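 also: promastigotes grown with compound for 44 hours at 28 °C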
PKD1 inh – inhibitors of human PKD1 kinase; Q15139; PKD1 kinase fluorescence polarization assay; inhibition, % (concentration not given with the values); 200,000 tested, 0.056% active
CHOP inhibitor – blocks CHOP induction under ER stress; inhibition, % at 10 µM; 220,000 tested, 3.8% active; CHO-K1 CHOP-promoter luciferase, tunicamycin-induced, 15-18 h;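 active = compounds that reduced the stress-induced luciferase reporter signal by more than about 70% of percent inhibition, limit read from the data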;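 also: 0% = tunicamycin plus vehicle and 100% = wells without tunicamycin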
Active calls of the source: *; . = no result given. In the library only some 12% were active in any assay of this set; here they are far more common. Rule as the data show it, unless noted: active = inhibition above about 50%; inactive = the rest.

SMILES | Arbovirus inh | Rad51 HR inh | Wee1 degr inh | L major viab | PKD1 inh | CHOP inhibitor
Cn1c(=O)c2cc(S(=O)(=O)Nc3ccc4c(c3)OCO4)ccc2n(C)c1=O | -11.6 | 3.6 | -0.6 | 29.7 | -7.5 | 42.4
C[C@H](CCC(=O)O)[C@H]1CC[C@H]2[C@@H]3[C@@H](O)C[C@@H]4C[C@H](O)CC[C@]4(C)[C@H]3CC[C@]12C | 9.9 | 3.0 | 9.8* | -1.4 | 1.6 | 1.6
CCOc1cc(/C=N/Nc2nc(Nc3ccccc3)nc(N3CCCCC3)n2)ccc1OCC(=O)O | 15.7 | -6.9 | -4.0 | -11.5 | -13.5 | -2.0
COc1ccc(NC(=O)c2ccccc2NS(C)(=O)=O)cc1OC | 9.0 | -10.8 | -0.2 | -3.3 | 0.3 | -8.0
CC(C)CCOC(=O)C[N+](C)(C)CCOC1CC2CCC1(C)C2(C)C (stereo unspecified) | 3.3 | 7.6 | 2.0 | 91.1* | 1.9 | -9.1
COc1ccc2c(c1)[nH]c1c(N3CCN(Cc4ccc5c(c4)OCO5)CC3)ncnc12 | -25.2 | -1.6 | -3.0 | 78.3* | -52.6 | 74.8*
Cc1ccc(N=Nc2ccc(O)c3ncccc23)cc1C | -24.6 | -3.4 | 1.8 | 100.2* | -6.1 | 92.2*
O=C(COc1ccccc1[N+](=O)[O-])N/N=C/c1cccs1 | -7.7 | . | 2.8 | 22.2 | -0.9 | 17.0
N#C/C(=C\c1c(N2CCC(C(N)=O)CC2)nc2ccccn2c1=O)S(=O)(=O)c1ccc(Cl)cc1 | . | -15.2 | 0.4 | . | . | -9.7
OCCN(CCO)CC(O)COCCC12CC3CC(CC(C3)C1)C2 (stereo unspecified) | -22.6 | 0.1 | -1.4 | 71.1* | -3.0 | 8.7
NS(=O)(=O)c1ccc(NC(=S)NCC2CCCO2)cc1 (stereo unspecified) | 2.5 | 0.1 | 4.0 | 55.0* | 4.2 | 32.7
O=c1cc(NC2CCCCC2)c2ccccc2o1 | -10.4 | 1.8 | -0.1 | 5.8 | 2.8 | 10.8
Cc1ccc(S(=O)(=O)N(C)C)cc1-n1c(SCC(=O)Nc2ccc(F)cc2Cl)nc2ccccc2c1=O | -5.3 | 1.0 | 8.9* | 41.5 | -0.8 | 21.3
CC1CCC(C(C)C)C(OC(=O)Cn2c(-c3ccccc3)[n+](C)c3ccccc32)C1 (stereo unspecified) | -28.0 | 6.5 | -1.1 | 100.5* | 10.3 | 53.8
CCCCC(=O)NC(c1ccccc1Cl)c1c(O)ccc2ccccc12 (stereo unspecified) | -6.3 | 2.1 | 4.3 | 99.3* | -7.2 | 46.2
Cc1cccc(OCCCCCn2ccnc2)c1C | -14.0 | -227.2 | -1.7 | 99.4* | 2.8 | 49.4
CCOc1nc(Nc2ccc(F)cc2)nc(N2CCN(c3ccc(OC)cc3)CC2)n1 | 0.0 | 15.8 | 0.3 | 70.3* | -4.5 | 63.4
CSc1nc2ccccc2cc1/C=C(\C#N)c1ccccc1 | -20.2 | -5.8 | -1.8 | 0.5 | -2.6 | 39.3
COc1ccc(CCNC(=O)CSc2nnc(-c3ccc(F)cc3)c3ccccc23)cc1OC | 7.2 | 5.3 | -0.2 | 65.2* | -2.0 | 44.4
CCC(C)NCCOc1cccc(Br)c1 (stereo unspecified) | -2.1 | -9.0 | 2.5 | 13.5 | 6.5 | -7.6
OC(COc1c(Br)cc(Br)cc1Br)CN1CCOCC1 (stereo unspecified) | -3.9 | . | 1.8 | 79.1* | -17.5 | 31.1
Cc1ccccc1-n1c(SCC(=O)N/N=C/c2sccc2C)nc2ccccc2c1=O | -16.8 | 3.9 | 0.0 | 86.2* | -4.5 | 26.9
CCN(CCNC(=O)Nc1ccc(Cl)cc1)c1ccccc1 | 3.8 | 27.7 | -2.5 | 96.5* | -0.2 | 75.2*
COc1ccc2cc3cc(C(=O)NCCN4CCN(Cc5ccccc5)CC4)oc3nc2c1 | -14.4 | 2.0 | -1.9 | 95.0* | 13.3 | 21.2
Cc1ccc([N+](=O)[O-])cc1NC(=O)CN(C1CCCCC1)S(=O)(=O)c1ccc(Cl)cc1 | 6.3 | 1.8 | 0.5 | 73.3* | 0.7 | 20.5
SMILES | Arbovirus inh | Rad51 HR inh | Wee1 degr inh | L major viab | PKD1 inh | CHOP inhibitor
COc1ccccc1C(c1nnnn1Cc1ccccc1)N1CCN(c2nc3ccccc3s2)CC1 (stereo unspecified) | 19.7 | -7.3 | 5.2 | 91.1* | -1.9 | 40.0
CC(C)N1CN(c2ccccc2)C(=S)N(c2ccccc2)C1 | . | -9.2 | 2.1 | . | . | -3.0
Cc1ccc2[nH]c(=O)cc(C(=O)OCC(=O)c3ccc(F)cc3)c2c1 | -3.4 | -2.5 | 3.9 | 0.4 | -3.3 | 77.0*
O=C(c1ccc([N+](=O)[O-])cc1)N1CCN(Cc2ccccc2)CC1 | 9.4 | . | -2.5 | 13.1 | -7.8 | 21.5
c1nc(N2CCN(Cc3ccc4c(c3)OCO4)CC2)c2[nH]cnc2n1 | -27.0 | 3.1 | 4.4 | -0.5 | -2.9 | 15.5
O=c1cc(N2CCN(c3ccc(F)cc3)CC2)[nH]c(=O)n1C1CCCCC1 | -18.5 | 3.4 | 0.6 | 2.4 | 0.0 | 72.3*
CCCn1c(N)c(NCCN2CCOCC2)c(=O)n(CC(=O)NCc2ccccc2)c1=O | 20.8 | -2.6 | 0.0 | -3.8 | 3.1 | -4.2
CNC(=S)Nc1ccc(N2CCN(c3ccc(C(F)(F)F)cn3)CC2)nc1 | . | -0.1 | -1.9 | . | . | 29.2
CC(C)[C@H](NC(=O)c1ccccc1)C(=O)OCC(=O)c1ccccc1F | -0.8 | 6.4 | 2.1 | 5.2 | -1.2 | 2.9
CC(CN1CCN(C)CC1)OC(=O)c1ccc(Cl)cc1Cl (stereo unspecified) | 11.5 | . | -1.1 | -0.1 | -10.3 | 14.4
Cc1cc(C)cc(N2C(=O)CSC2c2ccccn2)c1 (stereo unspecified) | 3.7 | 19.8 | 2.5 | 2.2 | -7.6 | -1.0
C/C(CC(=O)Nc1ccc2c(c1)OCO2)=N\NC(=O)c1ccc(N)cc1 | . | . | 9.6* | . | . | 5.4
Cc1ccc(N2C(=O)NC(NC(=O)C3CC3)(C(F)(F)F)C2=O)cc1 (stereo unspecified) | 4.4 | -6.0 | 3.7 | 46.6 | -16.8 | 11.7
S=C(Nc1ccccn1)c1ccccn1 | -24.8 | 0.6 | 0.1 | 98.4* | -12.4 | -37.5
Cc1onc(-c2c(Cl)cccc2Cl)c1C(=O)n1nnc2ccccc21 | 8.6 | -7.2 | 0.5 | -2.7 | -7.5 | 95.7*
CCOC(=O)C1(Cc2cccc(OC)c2)CCN(C2CCOCC2)CC1 | -11.9 | 1.6 | 1.0 | 81.0* | 3.1 | 3.9
Cc1cc(C)cc(OCC(=O)O/N=C(\N)c2cccnc2)c1 | . | 6.7 | 0.1 | . | . | 0.1
CC1CCCCN1C(=O)COC(=O)/C=C/c1ccc2ccccc2n1 (stereo unspecified) | 7.1 | -3.1 | -4.6 | 15.7 | -2.2 | -5.7
Cc1c(C(C)(C)C)c(C=S)n2ccccc12 | 12.1 | -4.3 | 1.1 | 62.7* | 13.2 | 20.1
CCN(CC)CCNCC(O)(c1ccc(Cl)cc1)c1ccc(Cl)cc1 | -24.5 | -0.1 | -1.5 | 71.6* | -11.2 | -21.5
